From ChEMBL document CHEMBL3608288, “Novel Chalcone-Thiazole Hybrids as Potent Inhibitors of Drug Resistant Staphylococcus aureus” (ACS Med Chem Lett, 2015)
In brackets after ≈: the same amount, converted by molar mass. Activity calls are given as the source filed them. The calls are words filed in the database; no cut-off is given here.

What was measured:
Escherichia coli = test: Antibacterial activity against Escherichia coli ATCC 9637 after 16 hrs by microtiter broth dilution method; format: functional; settings: W
Pseudomonas aeruginosa = test: Antibacterial activity against Pseudomonas aeruginosa ATCC BAA-427 after 16 hrs by microtiter broth dilution method; format: functional
Staphylococcus aureus [1] = test: Antibacterial activity against Staphylococcus aureus ATCC 25923 after 16 hrs by microtiter broth dilution method; format: functional
Staphylococcus aureus [2] = test: Antibacterial activity against methicillin-resistant Staphylococcus aureus ATCC 700699 after 16 hrs by microtiter broth dilution method; format: functional
Staphylococcus aureus [3] = test: Antibacterial activity against […] Staphylococcus aureus ATCC 29213 after 16 hrs by microtiter broth dilution method; format: functional
Staphylococcus aureus [4] = test: Antibacterial activity against methicillin/gentamicin-resistant Staphylococcus aureus ATCC 33592 after 16 hrs by microtiter broth dilution method; format: functional
Klebsiella pneumoniae = test: Antibacterial activity against Klebsiella pneumoniae ATCC 27736 after 16 hrs by microtiter broth dilution method; format: functional
Candida albicans = test: Antifungal activity against Candida albicans after 16 hrs by microtiter broth dilution method; format: functional
Cryptococcus neoformans = test: Antifungal activity against Cryptococcus neoformans after 16 hrs by microtiter broth dilution method; format: functional
Sporothrix schenckii = test: Antifungal activity against Sporothrix schenckii after 16 hrs by microtiter broth dilution method; format: functional
[5] = test system: Trichophyton mentagrophytes; test: Antifungal activity against Trichophyton mentagrophytes after 16 hrs by microtiter broth dilution method; format: functional
Aspergillus fumigatus = test: Antifungal activity against Aspergillus fumigatus after 16 hrs by microtiter broth dilution method; format: functional
Candida parapsilosis = test: Antifungal activity against Candida parapsilosis ATCC 22019 after 16 hrs by microtiter broth dilution method; format: functional
[6] = Hemolytic activity in human RBC at 100 ug/ml after 1 hr; settings: erythrocyte
L929 [7] = test: Cytotoxicity against mouse L929 cells assessed as cell viability at <= MIC by MTT assay; format: cell-based
In short: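 Mouse fibroblast L929 cells were exposed to the compound. Viability was read by MTT conversion to blue formazan, measured at 550 nm.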

L929 [8] = test: Cytotoxicity against mouse L929 cells assessed as induction of morphological changes at 1 x MIC after 24 hrs by Giemsa staining-based phase contrast microscopic analysis; format: cell-based; settings: l929, 24 h
In short: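 L929 fibroblasts were incubated with the compound for 24 h, then Giemsa-stained. Morphology was compared with untreated control cells under phase contrast microscopy for appearance, transparency and attachment to the well surface.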

Staphylococcus aureus [9] = test: Antibacterial activity against […] Staphylococcus aureus ATCC 29213 assessed as reduction in log10CFU at 1x MIC and 10x MIC measured at 24 hrs relative to control; format: functional
In short: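 Aliquots were taken at regular time points and plated for CFU counts. Reduction in log10 CFU was taken against a no-drug control.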

[10] = Lodderomyces parapsilosis, ATCC 22019, 16 h

Compound | MIC (Escherichia coli) | MIC (Pseudomonas aeruginosa; ATCC BAA-427, 16 h) | MIC (Staphylococcus aureus [1]; ATCC 25923, 16 h) | MIC (Staphylococcus aureus [2]; ATCC 700699, 16 h) | MIC (Staphylococcus aureus [3]; ATCC 29213, 16 h) | MIC (Staphylococcus aureus [4]; ATCC 33592, 16 h) | MIC (Klebsiella pneumoniae; ATCC 27736, 16 h) | MIC (Candida albicans) | MIC (Cryptococcus neoformans) | MIC (Sporothrix schenckii) | MIC [5] | MIC (Aspergillus fumigatus) | MIC (Candida parapsilosis; [10]) | Activity [6] | other results
COc1ccc(C(=O)/C=C/c2cc(/C=N/c3nc(-c4ccc(OC)c(OC)c4)cs3)c(O)c(C(C)(C)C)c2)cc1 | > 89.8 µM | > 89.8 µM | 11.2 µM (≈ 6.23 µg/mL) | 11.2 µM (≈ 6.23 µg/mL) | 11.2 µM (≈ 6.23 µg/mL) | 5.6 µM (≈ 3.12 µg/mL) | > 89.8 µM | > 89.8 µM | > 89.8 µM | > 89.8 µM | > 89.8 µM | > 89.8 µM | > 89.8 µM | Non-toxic | 
CCOC(=O)c1csc(/N=C/c2cc(/C=C/C(=O)c3ccc(C)cc3)cc(C(C)(C)C)c2O)n1 | > 105 µM | > 105 µM | 6.5 µM (≈ 3.1 µg/mL) | 13.1 µM (≈ 6.24 µg/mL) | 6.5 µM (≈ 3.1 µg/mL) | 3.3 µM (≈ 1.57 µg/mL) | > 105 µM | > 105 µM | > 105 µM | > 105 µM | > 105 µM | > 105 µM | > 105 µM | Non-toxic | Activity (L929 [7]): Non-toxic; Activity (L929 [8]): Non-toxic
CN[C@H](CC(C)C)C(=O)N[C@H]1C(=O)N[C@@H](CC(N)=O)C(=O)N[C@H]2C(=O)N[C@H]3C(=O)N[C@H](C(=O)N[C@H](C(=O)O)c4cc(O)cc(O)c4-c4cc3ccc4O)[C@H](O)c3ccc(c(Cl)c3)Oc3cc2cc(c3O[C@@H]2O[C@H](CO)[C@@H](O)[C@H](O)[C@H]2O[C@H]2C[C@](C)(N)[C@H](O)[C@H](C)O2)Oc2ccc(cc2Cl)[C@H]1O [VANCOMYCIN] | > 157 µM | > 157 µM | 2.4 µM (≈ 3.48 µg/mL) | 9.8 µM (≈ 14.2 µg/mL) | 1.2 µM (≈ 1.74 µg/mL) | 2.4 µM (≈ 3.48 µg/mL) | > 157 µM | > 157 µM | 157 µM (≈ 227 µg/mL) | 157 µM (≈ 227 µg/mL) | 157 µM (≈ 227 µg/mL) | 157 µM (≈ 227 µg/mL) | 157 µM (≈ 227 µg/mL) |  | 
GENTAMICIN | 6.5 µM |  |  |  |  |  |  | > 105 µM | 105 µM | 105 µM | 105 µM | 105 µM |  |  | MIC (Pseudomonas aeruginosa): 1.6 µM; MIC (Staphylococcus aureus [1]): 1.6 µM; MIC (Staphylococcus aureus [2]): 105 µM; MIC (Staphylococcus aureus [3]): 3.3 µM; MIC (Staphylococcus aureus [4]): 105 µM; MIC (Klebsiella pneumoniae): 3.3 µM; MIC (Candida parapsilosis): 105 µM
CCOC(=O)c1csc(/N=C/c2cc(/C=C/C(=O)c3ccc(OC)cc3)cc(C(C)(C)C)c2O)n1 | > 102 µM | > 102 µM | 12.7 µM (≈ 6.26 µg/mL) | 12.7 µM (≈ 6.26 µg/mL) | 12.7 µM (≈ 6.26 µg/mL) | 3.2 µM (≈ 1.58 µg/mL) | > 102 µM | > 102 µM | > 102 µM | > 102 µM | > 102 µM | > 102 µM | > 102 µM | Non-toxic | 
OC(Cn1cncn1)(Cn1cncn1)c1ccc(F)cc1F [FLUCONAZOLE] | > 34.5 µM | > 34.5 µM | > 34.5 µM | > 34.5 µM | > 34.5 µM | > 34.5 µM | > 34.5 µM | 0.7 µM (≈ 0.214 µg/mL) | 1.4 µM (≈ 0.429 µg/mL) | 1.4 µM (≈ 0.429 µg/mL) | 22.1 µM (≈ 6.77 µg/mL) | 22.1 µM (≈ 6.77 µg/mL) | 1.4 µM (≈ 0.429 µg/mL) |  | 
COc1ccc(-c2csc(/N=C/c3cc(/C=C/C(=O)c4cccs4)cc(C(C)(C)C)c3O)n2)cc1OC | > 93.9 µM | > 93.9 µM | 23.5 µM (≈ 12.5 µg/mL) | 11.7 µM (≈ 6.23 µg/mL) | 11.7 µM (≈ 6.23 µg/mL) | 11.7 µM (≈ 6.23 µg/mL) | > 93.9 µM | > 93.9 µM | > 93.9 µM | > 93.9 µM | > 93.9 µM | > 93.9 µM | > 93.9 µM | Non-toxic | 
CCCc1cc(/C=C/C(=O)c2ccco2)cc(/C=N/c2nc(C(=O)OCC)cs2)c1O | > 102 µM | > 102 µM | 51.2 µM (≈ 22.5 µg/mL) | 51.2 µM (≈ 22.5 µg/mL) | 51.2 µM (≈ 22.5 µg/mL) | 51.2 µM (≈ 22.5 µg/mL) | > 102 µM | > 102 µM | > 102 µM | > 102 µM | > 102 µM | > 102 µM | > 102 µM | Non-toxic | 
C[C@H]1COc2c(N3CCN(C)CC3)c(F)cc3c(=O)c(C(=O)O)cn1c23 |  |  |  |  |  |  |  |  |  |  |  |  |  |  | Activity (Staphylococcus aureus [9]): Active
